Measured values as given in ChEMBL document CHEMBL1208669, “Synthesis of 2-(pyrimidin-2-yl)-1-phenyl-2,3,4,9-tetrahydro-1H-beta-carbolines as antileishmanial agents” (Eur J Med Chem, 2010).
In brackets after ≈: the same amount, converted by molar mass. Activity calls are given as the source filed them. The calls are words filed in the database; no cut-off is given here.

What was measured:
Leishmania donovani [1] = test: Antileishmanial activity against promastigotes of Leishmania donovani MHOM/IN/80/Dd8 after 72 hrs by luciferase reporter gene assay relative to control; assay type: functional
Summary of the method: (§1)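 Dd8 promastigotes transfected with firefly luciferase were kept in medium 199 + 10% FCS with antibiotics under G418. Late-log cells were incubated 72 h with serial drug dilutions, with parallel DMSO dilutions as controls. An aliquot was mixed 1:1 with Steady Glo and luminescence read as RLU. % inhibition = (N − n) × 100/N versus untreated control RLU; tested as serial dilutions or single concentration.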

Leishmania donovani [2] = test: Antileishmanial activity against amastigote of Leishmania donovani MHOM/IN/80/Dd8 infected in mouse J774A1 cells after 72 hrs by luciferase reporter gene assay; assay type: functional, organism-based; conditions: MHOM/IN/80/Dd8, J774.A1, 72 h
Summary of the method: (§2)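 J774A.1 macrophages were seeded at 1.5 × 10⁴ cells/well in RPMI-1640 + 10% FCS, 37 °C, CO₂, for 24 h. They were then infected with stationary-phase luciferase-transfected Dd8 promastigotes (2.25 × 10⁵/well), which transform to amastigotes. Compounds (0.25–10 range) were added in fresh medium for 72 h. Medium was removed, PBS and Steady Glo added, and luminescence read. Inhibition vs untreated controls; IC50 by logit regression.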

[3] = Cytotoxicity against mouse J774A1 cells after 72 hrs by MTT assay; assay type: cell-based, J774.A1
Summary of the method: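 J774A.1 cells were grown in RPMI + 10% FCS with gentamycin. Exponential cells (1 × 10⁴/well) were exposed to a range of drug concentrations (DMSO stocks diluted in complete medium) for 72 h at 37 °C in humidified CO₂/air. MTT was added, formazan dissolved in DMSO after 15 min shaking, and absorbance read at 544 nm. CC50 is the 50% viability reduction versus medium-only cells.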

[4] = (§3) Selectivity index, ratio of CC50 for mouse J774A1 cells to IC50 for amastigote of Leishmania donovani MHOM/IN/80/Dd8; assay type: functional, J774.A1
Summary of the method: (§4)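 Ratio of CC50 (J774A.1 MTT, 72 h) to IC50 against intracellular amastigotes in J774A.1 macrophages (luciferase read-out, 72 h).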

DU-145 [5] = test: Cytotoxicity against human DU145 cells by MTT assay; assay type: functional, cell-based
MCF7 [6] = test: Cytotoxicity against human MCF7 cells by MTT assay; assay type: functional, cell-based
KB [7] = test: Cytotoxicity against human KB cells by MTT assay; assay type: functional, cell-based
C-33-A [8] = test: Cytotoxicity against human C33A cells by MTT assay; assay type: functional, cell-based
Vero [9] = test: Cytotoxicity against african green monkey Vero cells by MTT assay; assay type: cell-based; conditions: chlorocebus sabaeus
Leishmania donovani [10] = test: Antileishmanial activity against amastigote of Leishmania donovani MHOM/IN/80/Dd8 infected in mouse J774A1 cells at 0.25 to 10 ug/ml after 72 hrs by luciferase reporter gene assay; assay type: functional, organism-based; conditions: j774.a1; summary of the method: as §2
DU-145 [11] = test: Cytotoxicity against human DU145 cells up to 50 ug/ml by MTT assay; assay type: functional, cell-based
MCF7 [12] = test: Cytotoxicity against human MCF7 cells up to 50 ug/ml by MTT assay; assay type: functional, cell-based
KB [13] = test: Cytotoxicity against human KB cells up to 50 ug/ml by MTT assay; assay type: functional, cell-based
C-33-A [14] = test: Cytotoxicity against human C33A cells up to 50 ug/ml by MTT assay; assay type: functional, cell-based
Vero [15] = test: Cytotoxicity against african green monkey Vero cells up to 50 ug/ml by MTT assay; assay type: cell-based; conditions: chlorocebus sabaeus
Leishmania donovani [16] = test: Antileishmanial activity against Leishmania donovani; assay type: functional, organism-based
J774.A1 = test: as §3; assay type: functional; summary of the method: as §4
Leishmania donovani [17] = test: Antileishmanial activity against promastigotes of Leishmania donovani MHOM/IN/80/Dd8 at 500 ug/ml after 72 hrs by luciferase reporter gene assay relative to control; assay type: functional, organism-based; summary of the method: as §1

Row | Compound | inhibition (INH) (Leishmania donovani [1]) | Ratio CC50/IC50 [4] | IC50 (DU-145 [5]) | IC50 (MCF7 [6]) | IC50 (KB [7]) | IC50 (C-33-A [8]) | IC50 (Vero [9]) | IC50 (Leishmania donovani [10]) | Activity (DU-145 [11]) | Activity (MCF7 [12]) | Activity (KB [13]) | Activity (C-33-A [14]) | Activity (Vero [15]) | CC50 at 72 h ([3]; read-out: CC50) | other results
1 | CCc1ccc(C2c3[nH]c4ccccc4c3CCN2c2nc(Cl)cc(Cl)n2)cc1 (racemic) | 60.24% | 6.87 | 23 µg/mL (≈ 54.3 µM) | 32.4 µg/mL (≈ 76.5 µM) | 22.8 µg/mL (≈ 53.9 µM) | 19.8 µg/mL (≈ 46.8 µM) | 37.8 µg/mL (≈ 89.3 µM) | – | – | – | – | – | – | – | IC50 (Leishmania donovani [2]): 4.46 µg/mL (≈ 10.5 µM); CC50 at 72 h [3]: 30.7 µg/mL (≈ 72.4 µM)
2 | Cc1ccc(C2c3[nH]c4ccccc4c3CCN2c2nc(Cl)cc(Cl)n2)cc1 (racemic) | 84.15% | 4.09 | 20.2 µg/mL (≈ 49.4 µM) | 28 µg/mL (≈ 68.4 µM) | 21.6 µg/mL (≈ 52.8 µM) | 24.9 µg/mL (≈ 60.8 µM) | 33.7 µg/mL (≈ 82.3 µM) | – | – | – | – | – | – | – | IC50 (Leishmania donovani [2]): 6 µg/mL (≈ 14.7 µM); CC50 at 72 h [3]: 24.6 µg/mL (≈ 60.1 µM)
3 | COc1cc(OC)cc(C2c3[nH]c4ccccc4c3CCN2c2nc(Cl)cc(Cl)n2)c1 (racemic) | 90.57% | – | – | – | – | – | – | Not Active | inactive | inactive | inactive | inactive | Non-toxic | – | –
4 | COc1ccc(C2c3[nH]c4ccccc4c3CCN2c2nc(Cl)cc(Cl)n2)c(OC)c1 (racemic) | 54.14% | – | – | – | – | – | – | Not Active | inactive | inactive | inactive | inactive | Non-toxic | – | –
5 | COc1ccc(OC)c(C2c3[nH]c4ccccc4c3CCN2c2nc(Cl)cc(Cl)n2)c1 (racemic) | 85.34% | – | – | – | – | – | – | Not Active | inactive | inactive | inactive | inactive | Non-toxic | – | –
6 | CN1CCN(c2cc(N3CCN(C)CC3)nc(N3CCc4c([nH]c5ccccc45)C3c3ccc4c(c3)OCO4)n2)CC1 (racemic) | 99.96% | 5.71 | 1.5 µg/mL (≈ 2.65 µM) | 1.2 µg/mL (≈ 2.12 µM) | 2 µg/mL (≈ 3.53 µM) | 1.1 µg/mL (≈ 1.94 µM) | 2.6 µg/mL (≈ 4.59 µM) | – | – | – | – | – | – | 2.8 µg/mL (≈ 4.94 µM) | IC50 (Leishmania donovani [2]; read-out: IC50): 0.49 µg/mL (≈ 0.865 µM)
7 | CCN1CCN(c2cc(N3CCN(CC)CC3)nc(N3CCc4c([nH]c5ccccc45)C3c3ccc4c(c3)OCO4)n2)CC1 (racemic) | 99.94% | 5.2 | 6.2 µg/mL (≈ 10.4 µM) | 3.6 µg/mL (≈ 6.05 µM) | 4.5 µg/mL (≈ 7.57 µM) | 4.1 µg/mL (≈ 6.89 µM) | 5.9 µg/mL (≈ 9.92 µM) | – | – | – | – | – | – | 2.5 µg/mL (≈ 4.2 µM) | IC50 (Leishmania donovani [2]; read-out: IC50): 0.48 µg/mL (≈ 0.807 µM)
8 | COc1ccc(C2c3[nH]c4ccccc4c3CCN2c2nc(N3CCOCC3)cc(N3CCOCC3)n2)cc1 (racemic) | 97.25% | 15.1 | 4.5 µg/mL (≈ 8.54 µM) | 3.9 µg/mL (≈ 7.41 µM) | 5.1 µg/mL (≈ 9.68 µM) | 2.5 µg/mL (≈ 4.75 µM) | 7.8 µg/mL (≈ 14.8 µM) | – | – | – | – | – | – | 67.7 µg/mL (≈ 128 µM) | IC50 (Leishmania donovani [2]; read-out: IC50): 4.48 µg/mL (≈ 8.51 µM)
9 | COc1ccc(C2c3[nH]c4ccccc4c3CCN2c2nc(N3CCOCC3)cc(N3CCOCC3)n2)cc1OC (racemic) | 85.31% | – | – | – | – | – | – | Not Active | inactive | inactive | inactive | inactive | Non-toxic | – | –
10 | C=CC1CN2CCc3c([nH]c4ccccc34)[C@@H]2C[C@@H]1[C@@H](C(=O)OC)[C@H]1NCCc2c1[nH]c1ccccc21 (stereo partly drawn) [BUCHTIENINE] | – | – | – | – | – | – | – | – | – | – | – | – | – | – | IC50 (Leishmania donovani [16]): > 0.3 µg/mL
11 | N=C(N)c1ccc(OCCCCCOc2ccc(C(=N)N)cc2)cc1 [PENTAMIDINE] | 100% | – | – | – | – | – | – | – | – | – | – | – | – | 25.1 µg/mL (≈ 73.9 µM) | –
12 | sodiumstilbogluconate | – | – | – | – | – | – | – | – | – | – | – | – | – | – | Ratio CC50/IC50 (J774.A1): 6.38; inhibition (Leishmania donovani [17]): 40%
